# Measurements of several laboratories.
# Each line is one published result; the experiments were not run side by side.
# Target: Ephrin type-B receptor 4 (EPHB4, Homo sapiens, UniProt P54760)
# Sequence (P54760 16-987, as in one of the studies): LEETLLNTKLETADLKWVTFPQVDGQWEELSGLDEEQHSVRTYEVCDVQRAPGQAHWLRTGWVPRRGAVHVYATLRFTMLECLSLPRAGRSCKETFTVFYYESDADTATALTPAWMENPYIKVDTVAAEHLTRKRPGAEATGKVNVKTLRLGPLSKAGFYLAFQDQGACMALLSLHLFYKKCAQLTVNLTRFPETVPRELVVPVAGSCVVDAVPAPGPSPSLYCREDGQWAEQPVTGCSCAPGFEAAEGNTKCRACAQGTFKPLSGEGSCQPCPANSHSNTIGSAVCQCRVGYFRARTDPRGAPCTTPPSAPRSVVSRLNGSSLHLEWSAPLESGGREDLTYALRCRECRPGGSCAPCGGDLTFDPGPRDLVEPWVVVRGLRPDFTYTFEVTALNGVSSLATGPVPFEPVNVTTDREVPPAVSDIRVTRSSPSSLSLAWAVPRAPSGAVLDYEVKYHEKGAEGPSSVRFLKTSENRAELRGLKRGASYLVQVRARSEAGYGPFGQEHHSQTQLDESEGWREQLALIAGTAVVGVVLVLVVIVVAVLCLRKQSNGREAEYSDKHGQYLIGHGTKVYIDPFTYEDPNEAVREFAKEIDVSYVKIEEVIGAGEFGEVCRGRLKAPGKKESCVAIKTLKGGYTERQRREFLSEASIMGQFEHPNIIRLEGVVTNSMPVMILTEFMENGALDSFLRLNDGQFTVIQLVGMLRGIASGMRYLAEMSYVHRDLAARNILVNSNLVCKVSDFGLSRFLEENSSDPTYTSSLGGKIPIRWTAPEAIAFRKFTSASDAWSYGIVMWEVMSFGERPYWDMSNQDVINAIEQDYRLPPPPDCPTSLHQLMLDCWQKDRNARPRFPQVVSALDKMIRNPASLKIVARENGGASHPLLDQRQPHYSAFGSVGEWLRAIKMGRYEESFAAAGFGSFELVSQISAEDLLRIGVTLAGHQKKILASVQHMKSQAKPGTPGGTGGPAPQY
SMILES,read-out,technique,tested at,remaining binding [%]
O=C(NCCCN1CCOCC1)c1ccc(Nc2ncc(Cl)c(-c3ccc(Cl)s3)n2)cc1,binding,competition with immobilised ligand,1 µM,91
CN(CCCC(F)(F)F)c1nccc(-c2cnn3ncccc23)n1,binding,,1 µM,93
c1cncc(-c2cccc(Nc3nccc(NC4CCCCC4)n3)c2)c1,binding,competition with immobilised ligand,10 µM,89
CN(c1nccc(-c2cnn3ncccc23)n1)C1CC1,binding,,1 µM,100
FC(F)(F)Oc1cccc(-c2cnc3ccc(-c4ccncc4)nn23)c1,cell-free assay,competition with immobilised ligand,5 µM,87
O=C(c1ccc(Nc2ncc(Cl)c(-c3cc4ccccc4s3)n2)cc1)N1CCC(N2CCCC2)CC1,binding,competition with immobilised ligand,1 µM,65
C[C@@H]1CCN(c2nccc(-c3cnn4ncccc34)n2)C1,binding,,1 µM,100
O=c1nc(-c2ccccn2)sc2ccccc12,cell-free assay,competition with immobilised ligand,1 µM,100
CN(C)c1nccc(-c2cnn3ncccc23)n1,binding,,1 µM,100
Cc1cc(C)c(-n2ccn3nc(-c4cccnc4)cc23)cc1NC(=O)c1cc(C#N)cc(S(F)(F)(F)(F)F)c1,cell-free assay,competition with immobilised ligand,0.1 µM,99.6
F[C@@H]1CCN(c2nccc(-c3cnn4ncccc34)n2)C1,binding,,1 µM,90
O=C(c1ccc(Nc2ncc(Cl)c(-c3ccc(Cl)s3)n2)cc1)N1CCC(N2CCCC2)CC1,binding,competition with immobilised ligand,1 µM,67
CCCCN(CCCC)C(=O)CN1C[C@@H](c2cc(OC)c3c(c2)OCO3)[C@H](C(=O)O)[C@H]1CC(C)(C)CCC,cell-free assay,competition with immobilised ligand,1 µM,98.5
O=C(Nc1c[nH]nc1C(=O)NC1CCNCC1)c1cc(F)cc(F)c1,binding,competition with immobilised ligand,1 µM,100
CN(C)c1nccc(-c2cnc3ncccn23)n1,binding,,1 µM,100
CC1=C(C#N)C(c2ccc3c(c2)c(NC(=O)c2ccccc2C)nn3C)C(C#N)=C(C)N1,cell-free assay,competition with immobilised ligand,1 µM,97
COc1cnc(Nc2cccc(S(N)(=O)=O)c2)nc1N1CCN(c2ccccc2)C(=O)C1,binding,competition with immobilised ligand,1 µM,100
Cn1cc(Cl)c2c(Oc3c(F)cc(Nc4cc(Cl)nc(N)n4)cc3F)ccnc21,cell-free assay,competition with immobilised ligand,0.1 µM,100
COc1cnc(Nc2cccc(S(N)(=O)=O)c2)nc1N1CCN(c2ccccc2)CC1,binding,competition with immobilised ligand,1 µM,96
CCOC(=O)c1cc2cc(-c3cc(C(=O)NCc4ccc(C(=O)O)cc4)nn3C)ccc2[nH]1,cell-free assay,competition with immobilised ligand,0.1 µM,99
COc1ncc2cc3ccccc3nc2c1C#N,cell-free assay,competition with immobilised ligand,5 µM,100
